The text below walks through data of publication PMC3501595 (Biochemical pharmacology, 2012).

The IC50 is the concentration at which inhibition is half-maximal. A higher IC50 goes with lower potency. As a reminder, the Ki is a measure of affinity in units of concentration, obtained from inhibition or displacement. A high value points to a looser hold on the target.

In assay [1] the target is T1, topoisomerase IIα (Homo sapiens, UniProt P11388). Put plainly: kDNA decatenation assay at […] ATP. The assay is classed as biochemical.
T1 sequence (P11388 whole entry): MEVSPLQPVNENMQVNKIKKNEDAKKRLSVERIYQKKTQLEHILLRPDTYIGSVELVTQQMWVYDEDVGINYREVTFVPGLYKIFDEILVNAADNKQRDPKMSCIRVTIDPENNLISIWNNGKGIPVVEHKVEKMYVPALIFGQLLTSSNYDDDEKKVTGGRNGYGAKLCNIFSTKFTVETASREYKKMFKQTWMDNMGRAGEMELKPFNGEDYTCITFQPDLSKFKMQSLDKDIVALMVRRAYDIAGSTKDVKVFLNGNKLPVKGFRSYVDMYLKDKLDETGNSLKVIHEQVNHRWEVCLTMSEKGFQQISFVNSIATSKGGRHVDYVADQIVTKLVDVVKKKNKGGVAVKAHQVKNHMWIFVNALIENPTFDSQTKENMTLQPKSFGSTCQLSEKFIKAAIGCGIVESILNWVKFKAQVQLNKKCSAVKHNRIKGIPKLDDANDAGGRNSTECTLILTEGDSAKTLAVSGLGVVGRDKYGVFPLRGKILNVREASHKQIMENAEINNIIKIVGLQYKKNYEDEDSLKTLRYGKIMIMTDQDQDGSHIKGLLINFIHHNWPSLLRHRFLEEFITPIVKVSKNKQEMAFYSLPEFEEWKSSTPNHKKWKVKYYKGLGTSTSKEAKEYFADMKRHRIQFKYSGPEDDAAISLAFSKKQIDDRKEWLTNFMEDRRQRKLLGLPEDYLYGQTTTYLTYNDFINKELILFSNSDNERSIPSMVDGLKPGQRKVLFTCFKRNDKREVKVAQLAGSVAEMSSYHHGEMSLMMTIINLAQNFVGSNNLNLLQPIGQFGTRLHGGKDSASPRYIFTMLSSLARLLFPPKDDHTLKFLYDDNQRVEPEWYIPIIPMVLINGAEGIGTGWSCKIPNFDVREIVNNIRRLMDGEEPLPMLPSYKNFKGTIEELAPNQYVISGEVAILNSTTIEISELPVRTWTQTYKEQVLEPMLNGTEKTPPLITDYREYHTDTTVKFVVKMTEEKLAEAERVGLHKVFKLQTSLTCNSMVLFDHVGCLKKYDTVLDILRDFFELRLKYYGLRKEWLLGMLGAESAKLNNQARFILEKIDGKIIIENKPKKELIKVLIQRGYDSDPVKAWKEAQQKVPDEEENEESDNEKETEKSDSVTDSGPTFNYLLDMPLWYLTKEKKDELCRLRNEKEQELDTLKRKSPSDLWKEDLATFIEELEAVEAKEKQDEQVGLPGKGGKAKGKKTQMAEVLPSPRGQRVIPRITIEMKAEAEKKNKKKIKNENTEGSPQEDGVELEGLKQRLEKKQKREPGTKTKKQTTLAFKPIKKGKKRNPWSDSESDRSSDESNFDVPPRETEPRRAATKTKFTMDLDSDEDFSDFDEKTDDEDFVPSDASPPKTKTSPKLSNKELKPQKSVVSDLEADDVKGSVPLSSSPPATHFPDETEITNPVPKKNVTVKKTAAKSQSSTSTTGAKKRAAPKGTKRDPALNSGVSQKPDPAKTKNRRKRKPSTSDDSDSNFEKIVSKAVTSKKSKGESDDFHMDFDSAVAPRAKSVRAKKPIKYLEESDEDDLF
In assay [2] the target is T2, yeast topoisomerase II (Saccharomyces cerevisiae, UniProt P06786).
T2 sequence (P06786 1-1428): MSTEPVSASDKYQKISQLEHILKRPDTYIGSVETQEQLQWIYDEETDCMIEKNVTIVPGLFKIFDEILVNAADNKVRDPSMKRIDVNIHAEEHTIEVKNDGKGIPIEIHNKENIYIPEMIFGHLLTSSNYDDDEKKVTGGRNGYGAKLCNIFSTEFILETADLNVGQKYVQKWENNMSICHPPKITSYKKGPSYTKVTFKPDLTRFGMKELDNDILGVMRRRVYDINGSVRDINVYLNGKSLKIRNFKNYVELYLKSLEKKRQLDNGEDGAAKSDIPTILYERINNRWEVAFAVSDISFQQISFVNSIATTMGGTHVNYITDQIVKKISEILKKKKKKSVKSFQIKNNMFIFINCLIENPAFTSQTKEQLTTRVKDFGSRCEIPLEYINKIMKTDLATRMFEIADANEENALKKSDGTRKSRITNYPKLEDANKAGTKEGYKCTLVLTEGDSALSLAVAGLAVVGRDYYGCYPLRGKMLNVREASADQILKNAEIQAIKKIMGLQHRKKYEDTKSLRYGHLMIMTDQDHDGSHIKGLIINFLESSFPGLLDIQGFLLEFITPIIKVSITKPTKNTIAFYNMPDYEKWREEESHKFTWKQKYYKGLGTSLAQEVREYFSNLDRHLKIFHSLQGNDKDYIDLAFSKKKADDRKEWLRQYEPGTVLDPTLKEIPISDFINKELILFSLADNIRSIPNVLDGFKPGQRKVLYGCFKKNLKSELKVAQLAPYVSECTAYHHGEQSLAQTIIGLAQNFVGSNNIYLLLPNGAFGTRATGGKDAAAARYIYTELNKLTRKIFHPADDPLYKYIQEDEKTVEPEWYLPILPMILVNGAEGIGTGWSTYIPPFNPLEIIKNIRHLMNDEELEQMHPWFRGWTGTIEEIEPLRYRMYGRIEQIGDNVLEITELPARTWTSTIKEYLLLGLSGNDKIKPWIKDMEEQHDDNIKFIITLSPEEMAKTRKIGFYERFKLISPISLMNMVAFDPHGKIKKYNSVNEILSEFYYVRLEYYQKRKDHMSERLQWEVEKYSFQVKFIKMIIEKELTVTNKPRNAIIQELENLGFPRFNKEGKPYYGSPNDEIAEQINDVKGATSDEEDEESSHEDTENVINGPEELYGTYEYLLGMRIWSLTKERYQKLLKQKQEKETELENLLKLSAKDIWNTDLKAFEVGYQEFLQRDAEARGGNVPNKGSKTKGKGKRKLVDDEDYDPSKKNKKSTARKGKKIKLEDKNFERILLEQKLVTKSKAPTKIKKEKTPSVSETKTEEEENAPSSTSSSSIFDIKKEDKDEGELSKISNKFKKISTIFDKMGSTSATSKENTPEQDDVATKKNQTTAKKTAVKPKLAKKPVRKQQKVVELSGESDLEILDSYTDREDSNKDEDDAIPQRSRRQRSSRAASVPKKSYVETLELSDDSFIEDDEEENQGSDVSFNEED
Nature of the assay: ATP/NADH-coupled DNA-independent ATPase assay, purified enzyme. The class given is biochemical.

The target of assay [3] is T3, topoisomerase I (Homo sapiens, UniProt P11387).
T3 sequence (P11387 2-765): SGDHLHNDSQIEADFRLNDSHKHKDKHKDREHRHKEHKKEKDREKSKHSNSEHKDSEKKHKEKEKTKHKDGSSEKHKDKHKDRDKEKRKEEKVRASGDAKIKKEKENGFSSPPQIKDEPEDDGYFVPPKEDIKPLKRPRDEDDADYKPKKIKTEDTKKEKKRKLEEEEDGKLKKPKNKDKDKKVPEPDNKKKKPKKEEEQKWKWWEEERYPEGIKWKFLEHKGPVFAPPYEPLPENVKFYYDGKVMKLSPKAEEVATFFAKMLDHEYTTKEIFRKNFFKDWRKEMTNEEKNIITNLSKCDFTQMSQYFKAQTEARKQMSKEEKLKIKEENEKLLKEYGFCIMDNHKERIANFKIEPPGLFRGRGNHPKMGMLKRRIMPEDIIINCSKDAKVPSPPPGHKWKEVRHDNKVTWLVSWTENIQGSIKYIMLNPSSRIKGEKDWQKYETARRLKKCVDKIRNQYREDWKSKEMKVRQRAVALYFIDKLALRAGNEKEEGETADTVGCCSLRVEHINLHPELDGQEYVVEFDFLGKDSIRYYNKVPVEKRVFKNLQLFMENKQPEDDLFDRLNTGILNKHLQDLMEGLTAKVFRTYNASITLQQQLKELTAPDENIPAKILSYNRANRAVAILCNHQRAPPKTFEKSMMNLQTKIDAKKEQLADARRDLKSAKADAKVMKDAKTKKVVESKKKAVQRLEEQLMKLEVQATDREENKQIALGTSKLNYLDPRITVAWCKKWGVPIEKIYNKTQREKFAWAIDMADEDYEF
Put plainly: pBR322 DNA relaxation gel assay. The class given is biochemical.

In assay [4] the target is topoisomerase IIβ (Homo sapiens, UniProt Q02880). Put plainly: cellular ICE assay of covalent enzyme-DNA complexes in K562 cells. The assay is classed as cell-based.
topoisomerase IIβ, sequence (Q02880 2-1626): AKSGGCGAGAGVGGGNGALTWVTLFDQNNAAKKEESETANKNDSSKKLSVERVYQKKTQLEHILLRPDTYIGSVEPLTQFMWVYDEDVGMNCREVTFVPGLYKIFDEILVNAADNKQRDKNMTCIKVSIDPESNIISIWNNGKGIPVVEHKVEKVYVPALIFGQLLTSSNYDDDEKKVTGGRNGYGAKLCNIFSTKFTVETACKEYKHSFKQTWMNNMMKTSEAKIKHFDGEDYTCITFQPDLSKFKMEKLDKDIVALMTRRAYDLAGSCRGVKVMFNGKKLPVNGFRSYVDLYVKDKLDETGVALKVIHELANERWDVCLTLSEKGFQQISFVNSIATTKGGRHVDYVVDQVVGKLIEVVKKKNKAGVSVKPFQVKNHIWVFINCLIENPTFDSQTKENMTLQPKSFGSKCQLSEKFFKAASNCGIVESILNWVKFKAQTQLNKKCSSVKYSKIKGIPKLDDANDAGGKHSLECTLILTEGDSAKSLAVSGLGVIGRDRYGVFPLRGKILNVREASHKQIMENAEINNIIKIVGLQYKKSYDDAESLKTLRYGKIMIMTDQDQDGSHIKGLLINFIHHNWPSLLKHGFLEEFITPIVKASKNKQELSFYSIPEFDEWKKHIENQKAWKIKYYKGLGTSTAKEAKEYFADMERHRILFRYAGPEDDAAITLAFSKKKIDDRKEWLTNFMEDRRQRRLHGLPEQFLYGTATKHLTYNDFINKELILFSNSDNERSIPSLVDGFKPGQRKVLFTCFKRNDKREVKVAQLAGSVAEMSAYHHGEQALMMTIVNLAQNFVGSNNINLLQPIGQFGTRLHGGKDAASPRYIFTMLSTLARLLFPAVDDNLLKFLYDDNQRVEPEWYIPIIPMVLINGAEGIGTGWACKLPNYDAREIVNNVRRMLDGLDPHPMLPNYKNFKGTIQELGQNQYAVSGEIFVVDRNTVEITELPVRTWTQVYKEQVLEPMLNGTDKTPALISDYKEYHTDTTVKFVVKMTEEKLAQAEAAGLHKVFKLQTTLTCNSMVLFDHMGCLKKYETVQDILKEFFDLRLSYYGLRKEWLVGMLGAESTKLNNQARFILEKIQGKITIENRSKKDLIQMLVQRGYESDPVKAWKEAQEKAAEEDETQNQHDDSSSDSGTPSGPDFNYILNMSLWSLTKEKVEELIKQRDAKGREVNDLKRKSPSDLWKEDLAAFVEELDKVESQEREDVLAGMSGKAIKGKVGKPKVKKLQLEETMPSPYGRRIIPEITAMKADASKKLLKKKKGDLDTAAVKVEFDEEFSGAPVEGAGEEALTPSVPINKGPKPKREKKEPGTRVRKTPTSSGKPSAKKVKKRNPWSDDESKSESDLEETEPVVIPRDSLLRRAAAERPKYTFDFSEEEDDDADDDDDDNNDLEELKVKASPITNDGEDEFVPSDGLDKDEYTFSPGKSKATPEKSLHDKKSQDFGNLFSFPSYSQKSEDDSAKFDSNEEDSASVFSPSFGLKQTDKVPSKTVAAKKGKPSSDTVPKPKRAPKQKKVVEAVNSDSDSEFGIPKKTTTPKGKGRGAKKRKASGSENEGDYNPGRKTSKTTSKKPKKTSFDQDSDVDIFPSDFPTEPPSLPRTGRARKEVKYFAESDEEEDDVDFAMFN
Assay [5] has as its target T1, topoisomerase IIα. Nature of the assay: kDNA decatenation gel assay. The class given is biochemical. Put shortly:
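Recombinant full-length human topoisomerase IIα. Decatenation: catenated kDNA networks released as individual minicircles in an ATP-dependent reaction, resolved on gel. Cleavage: closed circular pBR322 converted to linear DNA at 37 °C. All components were mixed on ice before the test compound was added. Complexes were trapped with SDS and resolved by ethidium bromide gel electrophoresis.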

Regarding `Nc1ncnc2c1ncn2[C@@H]1O[C@H](COP(=O)(O)OP(=O)(O)NP(=O)(O)O)[C@@H](O)[C@H]1O` [AMP-PNP], in assay [1], the IC50 is 2 ± 0.4 µM.
Consider `CN1CCN(c2ccc3nc(-c4c(N)c5c(F)cccc5[nH]c4=O)[nH]c3c2)CC1` [dovitinib], for which the Ki in assay [2] is 2.4 ± 1.5 µM. Moreover, the IC50 came out at 6.2 ± 1.7 µM in assay [3] and 13 ± 4 µM in assay [5]. Also, the “cellular ICE assay of covalent enzyme-DNA complexes in K562 cells” value in assay [4] was “Both dovitinib and etoposide also induced concentration dependent increases in the amount of the topoisomerase IIβ-covalent complex”.
Consider `COc1cc([C@@H]2c3cc4c(cc3[C@@H](O[C@@H]3O[C@@H]5CO[C@@H](C)O[C@H]5[C@H](O)[C@H]3O)[C@H]3COC(=O)[C@H]23)OCO4)cc(OC)c1O` [etoposide, reference compound], for which the “cellular ICE assay of covalent enzyme-DNA complexes in K562 cells” value in assay [4] was “Both dovitinib and etoposide also induced concentration dependent increases in the amount of the topoisomerase IIβ-covalent complex”.
